Data published in ChEMBL document CHEMBL4513216, “Probing the Open Global Health Chemical Diversity Library for Multistage-Active Starting Points for Next-Generation Antimalarials” (ACS Infect Dis, 2020).

experiment: Toxicity liver stage against HepG2, at 10uM; type: cell-based; set-up: test concentration 10 uM, cell line HepG2-A16-CD81EGFP; conditions: human, HepG2-A16-CD81EGFP cells; read-out: INHIBITION
In short: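 Uninfected HepG2-A16-CD81EGFP cells, 3 × 10^3 per well, 1536-well, plated on prespotted compound at 10 μM final, parasite-free screening media added to match infected plates; puromycin 10 μM positive, DMSO 0.5% negative; run in parallel with 48 h PbLuc assay at 37 °C, 5% CO2; viability by CellTiter-Glo luminescence, normalized to controls.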

Compound | cytotoxicity at 10 µM [%]
O=C(CCC(=O)Nc1nnc(C2CCCCC2)s1)NCC1CCCO1 (stereo unspecified) | -7.7
O[C@@H]1C[C@@H](c2nc(Cc3ccccc3)no2)N(Cc2ccc(F)cc2)C1 | 0.296
Cc1ccc(CNC2(Cc3cc(-c4cccc(O)c4)on3)COC2)o1 | -0.873
O[C@@H]1C[C@@H](c2nc(-c3ccc(F)cc3)no2)N(C2CCOCC2)C1 | 4.51
CN1Cc2ccccc2N(CC(O)C(F)(F)F)CCC1=O (stereo unspecified) | 0.905
Cn1ccc2ccc(C(=O)N3CC[C@@]4(O)CCCC[C@H]4C3)cc21 | -46.6
Cn1cc(C2SCC(=O)Nc3c2cnn3C(C)(C)C)cn1 (stereo unspecified) | -6.24
Cc1nc(CO[C@@H]2CN(Cc3ccco3)[C@@H]3COC[C@@H]32)cs1 | 5.66
Cc1nc([C@H]2C[C@@H]3CCN(C(=O)c4ccnnc4)C[C@H]3O2)sc1C | 1.01
CN1CCCN(Cn2nc(-c3ccccc3F)ccc2=O)CC1 | 9.77
CCOC(=O)CSc1ccc(-c2nc(C)no2)cn1 | -15.2
Cc1noc(C2CCN(c3oc(C)nc3C#N)CC2)n1 | -6.32
CCOC1Sc2nnc(C)n2N=C1c1ccc(Br)cc1 (stereo unspecified) | -2.92
CCOCc1cccc(S(=O)(=O)Nc2ccn(CC)n2)c1 | 4.84
CN(C)C(=O)c1cn[nH]c1C1CCCN1Cc1c[nH]cn1 (stereo unspecified) | -3.3
Cc1cc(-c2cc(N)c(=O)n(CC(=O)NC3CCCC3)n2)c(C)o1 | 4.39
CC1(C(=O)N2CCN(c3ncccn3)CC2)CNCCO1 (stereo unspecified) | -0.79
CC(=O)OCc1ccc(CN2CCCCCC2c2cc(C)no2)o1 (stereo unspecified) | -13.1
O=C(C1CCCC1)N1CCCC(c2nc(O)cc(-c3ccncc3)n2)C1 (stereo unspecified) | -16.9
Cc1ccc(Br)cc1NC(=O)NC1CCC2(C1)OCCO2 (stereo unspecified) | 15.6
CC(NC(=O)N1CCC1)c1ccc(S(C)(=O)=O)cc1 (stereo unspecified) | -4.22

Compound | cytotoxicity at 10 µM [%]
Cc1ncc2c(n1)CN(Cc1cn3ccsc3n1)CC2 | -9.06
O=C(O)c1csc(S(=O)(=O)Nc2c(F)cccc2-n2cccn2)c1 | -7.32
O=C(c1ccoc1)N1CCN(Cc2ccccc2F)CC1 | -13.2
Cc1cccc(-c2noc(CN3CCc4c(ncn4C4CC4)C3)n2)c1 | 4.95
CN(Cc1nccn1C)S(=O)(=O)Cc1cccc(C#N)c1 | 4.16
CN(C)S(=O)(=O)N1CCN(C(=O)c2cc(-c3ccccc3)[nH]n2)CC1 | -0.665
CCN1CCN(S(=O)(=O)c2cn(C(C)C)cn2)c2ccccc21 | -4.3
Cc1nccn1CCCNc1ncccc1C#N | -9.09
CN(Cc1cnn(C)c1)C(=O)c1ccc(Cl)c(N2CCNC2=O)c1 | -10.8
Cc1ccc(C(NCC(=O)N2CCNC(=O)C2)C(F)(F)F)cc1 (stereo unspecified) | -8.3
COc1ccc(NC(C)c2nnnn2-c2ccccc2)cn1 (stereo unspecified) | 3.99
COCCOCCNc1cncc(Br)c1 | -1.33
Cc1cc(C(=O)Nc2ccn(CCCN3CCCC3)n2)c(C)o1 | -7.12
O=C(NC1(c2cccc(F)c2)CCOCC1)c1ccoc1 | -9.41
Cc1cc(C(=O)N2CCCC(n3ccnc3C)C2)c(C)s1 (stereo unspecified) | -16
CC1CCCN(CCNC(=O)c2cncnc2C(C)C)C1 (stereo unspecified) | -10.6
COc1ccc(CNC(=O)NCC2CCOC2)c(C(F)(F)F)c1 (stereo unspecified) | -8.28
CS(=O)(=O)NCc1nnc2n1CCN(Cc1nccs1)C2 | -75.7
Cc1ccc(N2CCC3(CCCN(C(=O)c4cnccn4)C3)C2)nn1 (stereo unspecified) | 1.14
CC(C)N1CCO[C@H]2CN(C(=O)c3ccc(N(C)C)cc3)C[C@H]21 | 3.19
FC(F)(F)c1ccc(-c2cc(NC3CCNCC3)nc3[nH]ccc23)nc1 | -0.608

Compound | cytotoxicity at 10 µM [%]
Cn1cc(C(=O)N2CCC(c3nccn3Cc3ccncc3)CC2)cn1 | -0.658
CC(C)CCN1CC2(CCN(C3CCCOC3)CC2)OC1=O (stereo unspecified) | 6.31
C=C(C)COc1ccccc1C(=O)N1CCC2(CC1)CN(C)CCN2C | -50.2
Cc1cc(C(=O)N2CCC3(CCNCC3)CC2)c2cccc(C)c2n1 | -15.6
CC(C)NC(=O)N1CCC(c2nccn2C(C)C)CC1 | -6.77
Cc1cnccc1CN1CCN(C)C2(CCC(=O)N(CC3CC3)CC2)C1 (stereo unspecified) | -3.51
COCCOC1CCN(C(C(=O)O)c2ccc(OC)c(F)c2)CC1 (stereo unspecified) | 7.42
Cc1nc2c(c(NCCc3nc(C)c(Cl)s3)n1)CCNCC2 | -9.28
CCc1cc(NCC(O)CN2CCCC2)ncn1 (stereo unspecified) | 6.09
COCC[C@]1(O)CCN(Cc2ccccn2)C[C@H]1C | -7.72
O=C(c1cc(-n2cccn2)ccc1Cl)N1CCC(N2CCCC2=O)CC1 | -2.08
CCn1ncc(CN2CCCC(C(=O)c3ccc(Cl)cc3)C2)c1C (stereo unspecified) | 0.522
Cc1cc(N2CCC(C(=O)O)(n3ccc(C(C)C)n3)CC2)nc(N)n1 | 0.445
Cc1nc2c(C)cccc2cc1C(=O)N1CCC2(CCCNC2)C1 (stereo unspecified) | -10.3
COc1ccc(NC2(C(=O)N3CCCn4cncc4C3)CCCC2)cc1 | 10.2
Cc1nc(O)cc(CCNC(=O)c2ccccc2N2CCCC2)n1 | 10.4
CCCn1ccnc1CN1C[C@@H](CN2CCCCC2)[C@@H](CO)C1 | 0.945
CCCOC1CCCN(C(=O)c2cc(CN(CC)CC)c(CC)o2)C1 (stereo unspecified) | 10.1
CN(C)c1nc2c(c(N3CCC(O)CC3)n1)CN(CC1CCNC1)CC2 (stereo unspecified) | -10.5
COCC(O)CNC(=O)c1cnc(-c2ccccc2)nc1O (stereo unspecified) | -10.2
CC(C)c1nc(C(=O)NCCn2ccnc2)nn1-c1cccc(F)c1 | -7.64

Compound | cytotoxicity at 10 µM [%]
COC(=O)c1ccc(N2CCN(CCC#N)C(C)C2)cc1 (stereo unspecified) | -11.3
COc1c(CNCCNC(=O)Cc2ccc(F)cc2)c(C)nn1C | -3.09
CC(C)CCCNC(=O)Nc1ccc(F)c(C(N)=O)c1 | -2.73
COCCc1noc(CN2CCCCC2Cn2nc(C)cc2C)n1 (stereo unspecified) | 0.962
CCOc1ccc(Br)cc1C1CCCCN1 (stereo unspecified) | 7.16
NCCc1cc(N2CCOCC2)nc(NC2CC2)n1 | 0.881
Cc1cc(N2CCN(Cc3cn(C)nc3C)CC2)cc(C2CCNC2)n1 (stereo unspecified) | 0.39
OCCN(Cc1ccncc1)CC1(c2ccc(Cl)cc2)CCCC1 | 13.8
CN1CC[C@H]2OCC[C@@H](C(=O)NCc3ccco3)[C@@H]2C1 | -78
COCC1CC2(CCN(C(=O)c3occc3C)CC2)CN1C(C)C (stereo unspecified) | 12
CNC(=O)[C@H]1C[C@@H]2CCN(CCc3ccccc3)C[C@@H]2O1 | -81.7
CN1CC(=O)N(c2cccc(F)c2)CC12CCN(Cc1cnn(C)c1)C2 (stereo unspecified) | -5.87
Cc1nc(CN2CC3(CCN(c4ncccn4)C3)CC2=O)cs1 (stereo unspecified) | 5.31
COCCO[C@H]1CCN(C(=O)c2ccno2)[C@H]1Cc1ccncc1 | -78.1
O=S(=O)(NCC1COCc2c(-c3ccncc3)nnn2C1)C1CC1 (stereo unspecified) | -80.9
CN(C)CCOCC1CN(Cc2ccoc2)Cc2nnn(C)c21 (stereo unspecified) | -1.53
O=C1[C@@H]2CC[C@@H](CN(Cc3ccccc3OC(F)F)C2)N1CC1CC1 | -6.17
CCCn1cc(C(=O)NC2CCC(n3cnnc3)CC2)c(C)n1 (stereo unspecified) | 0.642
